Rows were chosen to be rich in hits. Some 5.9% of all compounds tested hit in one or more screens of this group.
Fibroblast inh – blocks proliferation of human lung fibroblasts | LL 47 human lung fibroblast viability, ATP luminescence; stronger effect = lower value | viability, % at 10 µM | actives 1.1% (n = 85,000) | AID 719;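 active = viability at or below 50% in the single dose screen; inactive = viability above 50%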;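 note: compound exposure lasted 72 h before the ATP readout; 100% = median luminescence of untreated cell-only wells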
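test system = LL 47 human lung fibroblasts | amount = 1,150 fibroblasts seeded per well | medium = 15% FBS in IMEM | times = overnight cell rest, 72 h compound treatment at 37 °C | measured by = CellTiter-Glo luminescence measuring cellular ATP | read-out = viability percentage against median untreated-cell control | benchmarks = cell-only wells, no compound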
MT1-MMP txn act – activates MT1-MMP transcription; HT1080 MT1-MMP promoter luciferase reporter, luminescence, overnight; stronger effect = higher value; activation factor at 10 µM; actives 0.16% (n = 86,000);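 active = activation factor of at least 2 for MT1-MMP transcription at 10 µM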
Jurkat tox 60K – cytotoxicity toward Jurkat cells; inhibition, % at 4 µM; Jurkat E6.1 viability, ATP luminescence, 48 h; actives 1.2% (n = 56,000); AID 463;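 active = inhibition above the mean inhibition of all tested compounds plus 3 SD, cut at about 28% in these data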
PTK2B oligo ant – antagonists of human Pyk2 oligomerization | Q14289 | Q293 cells, Pyk2 FERM NanoBiT luminescence; stronger effect = lower value | z-score (the deposit names both 25 µM and 10 µM) | actives 0.83% (n = 99,000);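 active = Z-score of -3 or lower, scaled per plate to the spread of control and sample wells; inactive = z-score above -3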;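 note: negative z-score means lost luminescence so less FERM oligomerization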
H69AR growth 86K – growth inhibitors of human H69AR lung tumor cells | H69AR lung tumor viability, ATP luminescence, 72 h; stronger effect = lower value | viability, % at 10 µM | actives 6% (n = 85,000);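 active = viability at or below 40%; inactive = viability above 40%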;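 note: multidrug resistant small cell line overexpressing MRP-1 efflux transporter; 100% = mean luminescence of untreated control wells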
HUVEC prolif 384 – blocks proliferation of human endothelial cells. viability, % at 10 µM (by protocol). actives 1.1% (n = 86,000). HUVEC proliferation, CellTiter-Glo luminescence, 72 h; stronger effect = lower value;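 active = viability at or below 30%; inactive = viability above 30%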;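 note: 100% = median luminescence of DMSO-only cell control wells on each plate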
The depositor's hits bear a star; nt = not tested or not shown.

SMILES	Fibroblast inh	MT1-MMP txn act	Jurkat tox 60K	PTK2B oligo ant	H69AR growth 86K	HUVEC prolif 384
CC(C)Cn1c(N)c(C(=O)NCC2CCCO2)c2nc3ccccc3nc21 (centres undefined)	80	1	2	-0.76	36*	74
Cc1ccc(OC(=S)Nc2ccc(F)cc2)cc1	95	1	nt	0.53	87	99
CC1CCCC(C)N1C(=O)c1ccccc1Nc1ccc(SC(F)F)cc1 (centres undefined)	nt	nt	nt	-1.8	nt	nt
CN(/N=C/c1cccs1)c1cc(=O)n(C)c(=O)[nH]1	104	1.1	nt	0.54	94	15*
CCC(C)NC(=O)CSc1nc2ccc(N3CCOCC3)cc2c(=O)n1CCc1ccccc1 (centres undefined)	97	1.1	nt	nt	38*	83
CC(NC(=O)Nc1nnc(C(F)(F)F)s1)(C(F)(F)F)C(F)(F)F	28*	1.1	nt	-1.4	6.2*	28*
c1ccc(-c2nc(NCc3cccnc3)c3ccccc3n2)cc1	nt	nt	nt	-3.7*	nt	nt
CC1(C)OC(=O)C(=CNC(Cc2c[nH]c3ccccc23)C(=O)O)C(=O)O1 (centres undefined)	99	1.2	4	-0.3	nt	95
O=C(CSc1ncnc2sc3c(c12)CCCC3)c1ccco1	102	1.3	1	-0.98	91	92
CC1(C)CC(=O)c2sc(NC(=O)c3ccco3)nc2C1	101	1.2	7	nt	98	90
Cc1ccc(CNC(=O)C2(c3cccs3)CCOCC2)cc1	nt	nt	nt	-0.17	nt	nt
COc1ccc(/C=C/C(O)=C2/C(=O)N(C)C3(C)CC2c2ccccc2O3)cc1 (centres undefined)	76	0.9	10	-1.3	3.0*	82
CCc1nnc(NC(=O)CSc2nnc(-c3ccc(O)cc3)n2-c2ccccc2)s1	92	1	5	nt	67	97
CCOc1cc(NC(=S)Nc2ccccc2OC)c(OCC)cc1NC(=O)c1ccccc1C	nt	nt	nt	-0.14	nt	nt
O=C(Cn1cnc2c(nnn2Cc2ccc(Cl)cc2)c1=O)NCc1ccco1	100	1.1	10	0.7	76	92
N#Cc1ccc(-c2ccco2)nc1SCc1ccccc1	81	1	7	-0.1	25*	89
COc1ccc(-c2nc(CS(=O)(=O)CC(=O)NCCc3cc(OC)ccc3OC)c(C)o2)cc1	nt	1.1	-1	0.17	90	89
CCCc1cc2c(n1Cc1ccc(OC)cc1)C(C)C1CN(C(=O)c3ccccc3)C(C)(C(=O)OC)C21 (centres undefined)	nt	1.1	nt	nt	nt	nt
Cc1ccccc1OCC(=O)O/N=C(\N)Cc1ccc(Cl)cc1	109	1.2	nt	2.7	104	99
C=CCn1c(NCc2ccc(N(C)C)cc2)nc2ccccc21	95	nt	-7	0.29	74	89
O=C(C1CC(c2ccccc2O)=NO1)N1CCCCC1 (centres undefined)	105	1.8	nt	-0.05	109	93
N#Cc1c(N2CCN(C(=O)c3ccccc3)CC2)nc(-c2ccccc2)c2c1CCCC2	91	1.3	nt	-2.4	14*	69
O=C(NCC1CCCO1)C(c1ccc(F)cc1)N(Cc1ccc(F)cc1)C(=O)Cn1nnc(-c2cccs2)n1 (centres undefined)	94	1.1	nt	-0.18	40*	88
C=CCNC(=O)CCCCC(=O)NCC=C	97	1.1	3	-0.4	32*	96
Cc1ccc(C)c(N2CCN(S(=O)(=O)c3ccc4c(c3)OCCO4)CC2)c1	100	1.1	9	-3.9*	96	118
SMILES	Fibroblast inh	MT1-MMP txn act	Jurkat tox 60K	PTK2B oligo ant	H69AR growth 86K	HUVEC prolif 384
Cc1ccc(-n2nnnc2SCn2nnc3ccccc3c2=O)c(C)c1	99	0.9	nt	-0.91	82	93
COC(=O)c1[nH]c2cc(OC)ccc2c1NC(=O)CN1CCN(c2cccc(C)c2)C(C)C1 (centres undefined)	98	1.1	nt	0.55	15*	53
CCOC(=O)c1c(C)[nH]c(C)c1C(=O)CSc1nnc(-c2ccco2)n1Cc1ccccc1	94	1.1	2	-1.1	77	91
O=C(COC(=O)C1Cc2ccccc2CN1C(=O)c1ccccc1Cl)Nc1ccc(N2CCOCC2)cc1 (centres undefined)	nt	nt	nt	-1.3	nt	nt
COc1ccc(C(=O)Nn2c(SCc3ccc([N+](=O)[O-])cc3)nc3ccccc3c2=O)cc1	nt	nt	nt	1.5	nt	nt
CC(=O)c1ccc(NC(=O)c2ccc3nc(-c4ccco4)c(-c4ccco4)nc3c2)cc1	86	nt	nt	-0.35	2.4*	49
COc1c(Br)cc(Br)cc1/C=N/n1c(C)nnc1C	71	1.2	8	0.45	25*	59
O=C(NCCSc1c[nH]c2ccccc12)c1ccc(Br)o1	100	1	38*	nt	57	80
CCc1nnc(NC(=O)CSc2nnc(-c3cc4ccccc4cc3O)n2CC)s1	99	1.1	5	-3*	93	103
COc1ccc(-c2c3c(=O)n(C)c(=O)n(C)c3cn2C2CCCCC2)cc1	84	1.2	7	-0.69	20*	86
O=C1C(Cl)=C(N2CCOCC2)C(=O)N1c1cccc(Cl)c1	nt	1.1	2	0.23	0.8*	102
COc1cc(C2=NOC(C(=O)NCc3ccco3)C2)cc(OC)c1OC (centres undefined)	62	0.5	73*	0.11	25*	59
O=C(Nc1ccccc1C(F)(F)F)c1cc(-c2ccccc2O)on1	103	1.7	89*	1.4	83	108
O=c1c2ccccc2nc(SCc2nnc(-c3ccccc3)o2)n1-c1ccccc1	92	1	-2	-2.7	86	91
O=C(COc1ccc(-c2ccccc2)cc1)N1CCN(S(=O)(=O)Cc2ccccc2)CC1	52	1.2	nt	-1	26*	49
CCOC(=O)NC1(NCC(C)C)Oc2ccccc2O1	nt	nt	nt	0.63	nt	nt
CCCCN(C)S(=O)(=O)c1cc(Br)cc2c1N(C(=O)C1CC1)CC2	92	1.2	nt	-0.46	31*	77
COc1cccc(CN2C(=O)C3(C(C#N)=C(N)OC4=C3C(=O)CCC4)c3ccccc32)c1 (centres undefined)	20*	1.1	-2	0.42	19*	4.0*
CC(C)(C)c1cc(NC(=O)c2cc(F)c(F)c(F)c2F)no1	50	1	-8	-0.41	35*	69
COc1ccc(-n2nc(C(=O)c3cccs3)cc(-c3nc4ccccc4[nH]3)c2=N)cc1	78	0.7	nt	-3.3*	1.4*	29*
COc1ccc(CC(=O)Nc2ccc(-c3noc(-c4ccc(Cl)cc4)n3)cc2)cc1	19*	1.1	nt	0.39	5.1*	43
Cc1cccc(N(CC(=O)NCCC2=CCCCC2)S(C)(=O)=O)c1C	98	0.9	nt	-0.23	97	104
COc1ccc2cc3cc(C(=O)Nc4ccc5c(c4)OCO5)oc3nc2c1	108	1.1	-4	-0.74	24*	10*
Cn1c(N2CCN(C(=O)NC34CC5CC(CC(C5)C3)C4)CC2)nc2ccccc21	107	1.2	nt	2.5	82	94
O=S(=O)(c1ccc(Nc2ccc(-c3ccc4c(c3)OCCO4)nn2)cc1)N1CCCC1	65	1.9	nt	-1.8	21*	16*
CCOC(=O)C(=O)Nc1nnc(CCc2ccccc2)s1	102	1.1	nt	0.82	97	101
CCOc1cc(N2CCOCC2)c(OCC)cc1NC(=O)COC(=O)c1cc(C)oc1C	95	1.1	-7	2.5	38*	93
O=C(c1ccccc1)c1ccc(C(=O)N2CCOCC2)cc1	97	1.1	3	-0.02	86	104
CCCSC1=C(C#N)C(c2ccc(OC)cc2)C2=C(CC(C)(C)CC2=O)N1 (centres undefined)	88	1.2	nt	-2.4	69	90
